Compound activity deposited in PubChem by several laboratories.
HSV replic up = HSV replication enhancement; HSV replication augmentation in cells, fold increase; maximum fold increase; 0.005% of 220,000 active; AID 1956; in the data active means maximum fold increase above about 1.5; tested in PC3 cells
MT stabilize HCS = microtubule stabilization, imaging screen. HeLa tubulin immunostaining HCS, 24 h; share of cells brighter than vehicle mean+2SD. % tubulin-high responders, % at 10 µM. 0.83% of 200,000 active. AID 2205;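 active means plate Z-score above 3 for both tubulin-high and condensed-nucleus cell shares, with cell loss under 80%, at 10 µM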;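 further: anti alpha tubulin signal scored within the nucleus-defined area of each cell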
Dynein cargo inh = dynein cargo transport inhibition; z-score, hits read low; 3617.4 mouse cells, GR-EGFP nuclear translocation imaging; test concentration mostly 20 µM; stimulated with dexamethasone, 1 µM; stronger effect = lower value; AID 1381; 0.47% of 220,000 active;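 active means plate z-score of nuclear minus cytoplasmic receptor signal below a set negative limit, without overly bright fluorescence or cell loss, cut at about -3.5 in these data, passing the limit was not always enough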;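 further: z-score of nuclear minus cytoplasmic ring GR-EGFP intensity difference per well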
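Buffer or medium: tet-free, stripped-serum medium; Also added: dexamethasone, 1.0 µM final; Technique: high-content fluorescence imaging after fixation; Times: 48 h induction, 1 h compound, 30 min dex at 37 °C; Read-out: per-cell GR-EGFP intensity, nucleus versus surrounding cytoplasmic ring, well-averaged.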
L major viab = reduces viability of Leishmania major promastigotes; resazurin fluorescence viability; inhibition, % at 10 µM; 9% of 200,000 active; in the data active means inhibition above about 50%;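 further: promastigotes grown with compound for 44 hours at 28 °C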
b-catenin transl = modulators of beta-catenin nuclear translocation | HeLa beta-catenin nuclear translocation, immunofluorescence imaging | nuclear translocation activity, % at 5 µM | 0.3% of 190,000 active;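 active means nuclear translocation activity above 50% at 5 µM, with a well cell count of 50 or more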;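 further: per-cell ratio of nuclear to cytoplasmic median beta-catenin stain intensity; plate controls were DMSO negative control for no effect and GSK-3 inhibitor IX positive control for full effect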
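Test system: human HeLa cells, endogenous beta-catenin. Times: 24 h compound exposure, 37°C. Measured by: beta-catenin immunofluorescence imaging with DAPI.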
L major 1uM = inhibitors of Leishmania major promastigote growth, repeat at 1 uM; shares compounds with L major viab; L. major promastigote growth, resazurin fluorescence, 48 h; inhibition, % at 1 µM; 13% of 1,100 active;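 active means inhibition above about 50% in both repeat tests, limit read from the data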
Active calls of the source: *; i = inactive; . = no result shown. Rows were chosen to be rich in hits. Some 8.9% of all compounds tested hit in one or more screens of this group.

SMILES | HSV replic up | MT stabilize HCS | Dynein cargo inh | L major viab | b-catenin transl | L major 1uM
O=C(NS(=O)(=O)c1ccc2c(c1)OCCO2)c1ccccc1 | i | 4.7 | -0.152 | -11.3 | . | .
O=[N+]([O-])c1cc(Cl)cc(C2=NCCN2)c1 | i | 4.5 | 1.62 | 51.6* | . | -15.0
CCNC(=O)C(=O)Nc1ccc([N+](=O)[O-])cc1 | i | 2.3 | -0.181 | -2.1 | -2.0 | .
OC(COCC1COc2ccccc2O1)CN1CCN(c2ccccc2F)CC1 (stereo unspecified) | i | 0.7 | -0.384 | 65.3* | 5.9 | -9.8
CC12CCCCN1CCCc1c2[nH]c2ccccc12 (stereo unspecified) | i | 2.3 | -0.532 | 64.4* | -4.7 | -2.4
O=C(COC(=O)c1cccc(S(=O)(=O)N2CCc3ccccc32)c1)Nc1ccc(Cl)cn1 | i | 5.1 | -1.19 | -7.5 | -1.2 | .
Cn1cc(CN2CCC(CO)CC2)c(-c2ccc(Oc3ccccc3)cc2)n1 | i | 3.0 | -0.0647 | 96.5* | 0.3 | 75.4*
O=C(Nc1ccc2nn(-c3ccccc3)nc2c1)c1ccc2c(c1)OCO2 | i | 2.5 | -0.856 | 6.0 | . | .
O=S(=O)(c1ccccc1)c1nc(NC2CC2)sc1Cl | i | 2.2 | -0.00544 | -4.9 | -3.8 | .
Cc1ccc(C(=O)CSc2nnc(-c3ccccc3N)n2C)cc1C | i | 3.9 | 0.731 | 1.9 | 0.8 | .
O=C(COC(=O)c1c2c(nc3ccccc13)/C(=C\c1cccs1)CCC2)Nc1ccccc1 | i | 4.4 | 0.168 | 28.2 | -1.0 | .
COc1ccc(-c2cc(C(=O)Nc3ccccc3O)c3ccccc3n2)cc1OC | i | 1.9 | -0.404 | -4.6 | -0.2 | .
CCn1c(=N)n(CC(O)c2ccccc2)c2ccccc21 (stereo unspecified) | i | 1.7 | -0.412 | 11.9 | 0.7 | .
CCOP(=O)(c1ccccc1)c1nc(-c2ccccc2C)oc1N1CCCCC1 (stereo unspecified) | i | 3.5 | 0.797 | 50.3* | -1.8 | -15.8
CC(=O)N1CCN(c2ccc(S(=O)(=O)N3CCCCC3)cn2)CC1 | i | 2.5 | 0.061 | -0.2 | -7.5 | .
COc1cc2[nH]c3c(N4CCN(c5ccccn5)CC4)ncnc3c2cc1OC | . | 6.8 | -0.748 | 100.4* | -5.5 | -29.0
Cc1ccc(/C=C2/NC(=O)N(c3ccccc3)C2=O)o1 | i | 1.5 | -0.0402 | 0.1 | -0.9 | .
C/C(CCN1CCCCc2nc(C)c(C)cc21)=N\O[C@@H](C)CN1CCCCc2nc(C)c(C)cc21 | . | 4.3 | 0.408 | 68.0* | . | 14.7
O=C(CCc1ccccc1)Nc1nnc(-c2ccccn2)o1 | i | 2.3 | 0.511 | 62.3* | 0.8 | 33.7
C=CCSC(=S)NC1CCS(=O)(=O)C1 (stereo unspecified) | i | 1.8 | -2.71 | 93.1* | 0.1 | 5.6
COc1ccc(CC(=O)Nc2ccc(S(=O)(=O)NCC3CCCO3)cc2)cc1 (stereo unspecified) | i | 2.2 | -0.468 | 16.0 | 0.9 | .
Cc1cc(Br)cc(C)c1NC(=S)NC(=O)CC(C)C | i | 3.0 | -0.514 | -1.2 | -3.1 | .
CC(C)(CO)NS(=O)(=O)c1ccc2c(c1)C(=NO)c1cc(S(=O)(=O)NC(C)(C)CO)ccc1-2 | i | 1.8 | 1.49 | -9.3 | -1.8 | .
O=Cc1ccc(Oc2cc(-c3ccccc3)nc(-c3ccccc3)n2)cc1 | i | 2.2 | -0.293 | 57.5* | -1.9 | -14.2
Cc1ccc(S(=O)(=O)c2ccc(NN)cc2)cc1 | i | 2.6 | -0.644 | 96.9* | -0.3 | -9.6
SMILES | HSV replic up | MT stabilize HCS | Dynein cargo inh | L major viab | b-catenin transl | L major 1uM
Cc1ccc(S(=O)(=O)C(c2ccccc2)c2c(C)noc2C)cc1 (stereo unspecified) | i | 3.6 | -0.403 | 60.8* | -2.7 | -6.3
Cn1c(SCC(=O)N2CCN(c3ccccc3)CC2)nnc1-c1c[nH]c2ccccc12 | i | 7.2 | 0.276 | 17.4 | . | .
CC(C)c1nccn1S(=O)(=O)c1cccc([N+](=O)[O-])c1 | i | 2.8 | 0.0671 | 52.4* | 1.9 | -15.3
CCOC(=O)c1c(C)oc2ccc(O)c(CN3CCCCC3)c12 | i | 2.3 | -1.04 | 87.7* | 0.7 | -10.1
CCOC(=O)C1CCN(C(=S)Nc2cc(OC)c(OC)cc2C(=O)OC)CC1 | i | 2.2 | -0.511 | 61.2* | -2.3 | 7.6
NC(=O)N/N=C/c1ccc(N2CCOCC2)s1 | i | 4.0 | -0.425 | 59.7* | 5.1 | -7.9
CCOc1ccc2c(c1)/C(=C(\C(Cl)=C(Cl)Cl)[N+](=O)[O-])N2 | i | 3.1 | 0.263 | 1.4 | -0.8 | .
Cn1c2ccccc2n2c(=O)c(Cl)c(-c3ccccc3)c(C#N)c12 | i | 2.1 | 1.2 | 61.6* | -0.9 | 0.2
Cn1cc(Br)c(-c2cccc(N3C(=O)CC(C)(C)CC3=O)c2)n1 | i | . | 0.485 | . | 1.0 | .
